# Source: ChEMBL document CHEMBL4480390, “Cink4T, a quinazolinone-based dual inhibitor of Cdk4 and tubulin polymerization, identified via ligand-based virtual screening, for efficient anticancer therapy” (Eur J Med Chem, 2019)
# pEC50, pIC50: −log10 of the molar value. Activity calls are given as the source filed them. The calls are words filed in the database; no cut-off is given here.
# What was measured:
# T47D [1] = test: Cell cycle arrest in human T47D cells assessed as accumulation at sub-G1 phase at 1.5 uM measured after 18 hrs by propidium iodide staining based flow cytometry relative to control; assay type: functional
# T47D [2] = test: cells; details: Homo sapiens, 72 h
# T47D [3] = test: Cell cycle arrest in human T47D cells assessed as accumulation at sub-G1 phase at 1.5 uM treated 18 hrs post serum-starvation measured after 18 hrs in presence of fresh medium containing FBS by propidium iodide staining based flow cytometry relative to control; assay type: functional
# CDK9/cyclin T1 = CDK9/cyclin T1 (Homo sapiens, UniProt P50750); test: Inhibition of N-terminal GST-HIS6 fusion protein tagged human full length CDK9 (M1 to F372 residues)/N-terminal HIS6-fused human Cyclin-T1 (M1 to K726 residues) expressed in Sf9 cells using RBCTF as substrate measured after 1 hr by ADP-glo luminescence assay
# MDA-MB-468 [4] = test: Cell cycle arrest in human MDA-MB-468 cells assessed as ratio of G1 to S phase at 10.85 uM measured after 18 hrs by propidium iodide staining based flow cytometry (reference value: 2.17); assay type: functional
# T47D [5] = test: Cell cycle arrest in human T47D cells assessed as accumulation at G0/G1 phase at 1.5 uM treated 18 hrs post serum-starvation measured after 18 hrs in presence of fresh medium containing FBS by propidium iodide staining based flow cytometry (reference value: 60.3%); assay type: functional
# A549 [6] = test: Cell cycle arrest in human A549 cells assessed as accumulation at G0/G1 phase at 1.6 uM treated 32 hrs post mimosine addition measured after 18 hrs in presence of fresh medium by propidium iodide staining based flow cytometry (reference value: 58%); assay type: functional
# Tubulin (Sus scrofa) = Tubulin (Sus scrofa) (UniProt P02554+P02550); test: Inhibition of porcine tubulin polymerization incubated for 1 min by fluorescence based assay; assay type: protein assay
# Summary of the method: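 Compounds added from 10x stocks in duplicate and warmed at 37°C ≤1 min. Ice-cold tubulin pre-mix then added. Fluorescent reporter read at ex 360/em 460 nm for 60 min. Paclitaxel served as enhancer control, CaCl2 as inhibitor control.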
# A549 [7] = test: Cell cycle arrest in human A549 cells assessed as accumulation at S phase at 1.6 uM measured after 18 hrs by propidium iodide staining based flow cytometry (reference value: 21%); assay type: functional
# T47D [8] = test: Cell cycle arrest in human T47D cells assessed as increase in accumulation at S phase at 0.75 uM treated 18 hrs post serum-starvation measured after 18 hrs in presence of fresh medium containing FBS by propidium iodide staining based flow cytometry relative to control; assay type: functional
# Calu-1 [9] = test: Cell cycle arrest in human Calu1 cells assessed as accumulation at G0/G1 phase at 1.8 uM treated 18 hrs post serum-starvation measured after 18 hrs in presence of fresh medium containing FBS by propidium iodide staining based flow cytometry (reference value: 69.2%); assay type: functional
# A549 [10] = test: Cell cycle arrest in human A549 cells assessed as ratio of G1 to S phase at 1.6 uM treated 32 hrs post mimosine addition measured after 18 hrs in presence of fresh medium by propidium iodide staining based flow cytometry (reference value: 2.5); assay type: functional
# [11] = target: Cyclin-dependent kinase 4/cyclin D1 (Homo sapiens) (UniProt P11802+P24385); test: Inhibition of CDK4/cyclin D1 in human T47D cells assessed as reduction in phosphorylation of pRb at Ser795 residues at 0.75 to 1.5 uM measured after 18 hrs by Western blot analysis; assay type: cell-based
# Summary of the method: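 T47D cells left untreated or treated 18 h at 0.75 or 1.5 µM. Western blots probed with phospho-specific pRb antibodies (Ser780, Ser795, Ser807/811) and a total-pRb antibody; HRP-conjugated secondary for detection.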
# A549 [12] = test: Cell cycle arrest in human A549 cells assessed as accumulation at G0/G1 phase at 0.8 uM measured after 18 hrs by propidium iodide staining based flow cytometry (reference value: 58%); assay type: functional
# Calu-1 [13] = test: Cell cycle arrest in human Calu1 cells assessed as accumulation at G0/G1 phase at 0.9 uM treated 18 hrs post serum-starvation measured after 18 hrs in presence of fresh medium containing FBS by propidium iodide staining based flow cytometry (reference value: 69.2%); assay type: functional
# A549 [14] = test: Cell cycle arrest in human A549 cells assessed as accumulation at S phase at 0.8 uM measured after 18 hrs by propidium iodide staining based flow cytometry (reference value: 21%); assay type: functional
# MDA-MB-468 [15] = test: cells; details: Homo sapiens, MDA-MB-468, 72 h
# [16] = target: Cyclin-dependent kinase 4/cyclin D1 (Homo sapiens, UniProt P11802); test: Inhibition of recombinant human N-terminal GST-tagged CDK4 (S4 to E303 residues)/Cyclin D1 (Q4 to I295 residues) expressed in sf9 cells using RBCTF as substrate measured after 1 hr by ADP-glo luminescence assay
# Summary of the method: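 ADP-Glo luminescence assay of Cdk4–cyclin D1 with RBCTF substrate, 200 ng enzyme, ATP 125 µM (2.5x working mix), Tris/MgCl2/BSA/DTT/MnCl2 buffer, 1 h at 21°C, then two 40-min reagent steps. IC50 from a four-parameter variable-slope sigmoidal fit of inhibition against concentration; mean ± SD from three independent experiments.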
# MDA-MB-468 [17] = test: Cell cycle arrest in human MDA-MB-468 cells assessed as accumulation at sub-G1 phase at 22 uM measured after 18 hrs by propidium iodide staining based flow cytometry relative to control; assay type: functional
# A549 [18] = test: Cell cycle arrest in human A549 cells assessed as accumulation at G2/M phase at 0.8 uM measured after 18 hrs by propidium iodide staining based flow cytometry (reference value: 18%); assay type: functional
# A549 [19] = test: Cell cycle arrest in human A549 cells assessed as accumulation at G0/G1 phase at 1.6 uM measured after 18 hrs by propidium iodide staining based flow cytometry (reference value: 58%); assay type: functional
# Cytochrome P450 1A1 = target: T1, Cytochrome P450 1A1 (Homo sapiens, UniProt P04798); test: Inhibition of recombinant human CYP1A1 expressed in baker's yeast-derived microsomes using 7-ethoxyresorufin as substrate by fluorescence assay; assay type: ADME
# T1 sequence (P04798 whole entry): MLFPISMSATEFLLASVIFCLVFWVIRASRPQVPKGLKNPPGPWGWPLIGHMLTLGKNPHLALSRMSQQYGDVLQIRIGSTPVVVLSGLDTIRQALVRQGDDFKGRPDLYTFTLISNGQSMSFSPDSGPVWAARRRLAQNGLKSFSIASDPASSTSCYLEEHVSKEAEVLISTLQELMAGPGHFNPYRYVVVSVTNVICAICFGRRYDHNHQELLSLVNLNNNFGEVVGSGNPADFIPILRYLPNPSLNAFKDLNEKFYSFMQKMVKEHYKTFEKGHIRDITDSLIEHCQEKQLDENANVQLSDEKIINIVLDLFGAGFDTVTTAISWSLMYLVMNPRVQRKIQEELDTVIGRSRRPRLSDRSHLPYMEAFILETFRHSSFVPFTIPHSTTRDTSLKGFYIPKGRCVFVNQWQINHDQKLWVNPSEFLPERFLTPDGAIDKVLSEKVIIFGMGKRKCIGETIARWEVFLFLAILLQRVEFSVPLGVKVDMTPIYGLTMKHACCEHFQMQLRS
# Sequence of CDK9/cyclin T1 (O60563 whole entry, the tested form may be a part): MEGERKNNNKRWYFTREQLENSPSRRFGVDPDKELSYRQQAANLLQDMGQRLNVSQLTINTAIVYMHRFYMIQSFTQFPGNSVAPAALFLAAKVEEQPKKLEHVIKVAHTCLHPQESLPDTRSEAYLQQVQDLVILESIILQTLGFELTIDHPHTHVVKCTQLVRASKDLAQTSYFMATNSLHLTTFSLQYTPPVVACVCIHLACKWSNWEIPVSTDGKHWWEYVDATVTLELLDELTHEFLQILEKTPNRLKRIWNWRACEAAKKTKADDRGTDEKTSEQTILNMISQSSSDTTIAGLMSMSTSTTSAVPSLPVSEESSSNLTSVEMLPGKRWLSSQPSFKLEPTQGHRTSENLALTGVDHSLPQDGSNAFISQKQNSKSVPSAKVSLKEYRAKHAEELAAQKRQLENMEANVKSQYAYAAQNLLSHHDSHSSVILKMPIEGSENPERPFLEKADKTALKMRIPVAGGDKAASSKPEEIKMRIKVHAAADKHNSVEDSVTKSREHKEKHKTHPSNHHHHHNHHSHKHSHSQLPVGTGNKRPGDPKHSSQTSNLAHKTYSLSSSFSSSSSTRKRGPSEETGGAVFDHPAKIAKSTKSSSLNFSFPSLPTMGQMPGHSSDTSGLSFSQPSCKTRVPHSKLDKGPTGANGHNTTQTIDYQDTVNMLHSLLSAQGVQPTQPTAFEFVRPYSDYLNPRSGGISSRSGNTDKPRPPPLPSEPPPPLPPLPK
# Sequence of CDK9/cyclin T1 (P50750 whole entry, the tested form may be a part): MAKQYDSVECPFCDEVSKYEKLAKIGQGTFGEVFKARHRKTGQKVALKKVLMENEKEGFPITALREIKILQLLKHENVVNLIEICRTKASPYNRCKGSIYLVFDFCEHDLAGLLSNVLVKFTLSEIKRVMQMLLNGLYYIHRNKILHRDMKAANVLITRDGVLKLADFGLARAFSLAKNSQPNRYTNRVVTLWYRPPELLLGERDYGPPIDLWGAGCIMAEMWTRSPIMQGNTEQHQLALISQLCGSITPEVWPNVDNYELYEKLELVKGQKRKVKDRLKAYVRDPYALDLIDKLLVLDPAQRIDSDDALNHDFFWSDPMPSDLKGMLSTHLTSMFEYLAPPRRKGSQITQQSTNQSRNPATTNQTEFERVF
# Sequence of Tubulin (Sus scrofa) (P02550 whole entry, looked up): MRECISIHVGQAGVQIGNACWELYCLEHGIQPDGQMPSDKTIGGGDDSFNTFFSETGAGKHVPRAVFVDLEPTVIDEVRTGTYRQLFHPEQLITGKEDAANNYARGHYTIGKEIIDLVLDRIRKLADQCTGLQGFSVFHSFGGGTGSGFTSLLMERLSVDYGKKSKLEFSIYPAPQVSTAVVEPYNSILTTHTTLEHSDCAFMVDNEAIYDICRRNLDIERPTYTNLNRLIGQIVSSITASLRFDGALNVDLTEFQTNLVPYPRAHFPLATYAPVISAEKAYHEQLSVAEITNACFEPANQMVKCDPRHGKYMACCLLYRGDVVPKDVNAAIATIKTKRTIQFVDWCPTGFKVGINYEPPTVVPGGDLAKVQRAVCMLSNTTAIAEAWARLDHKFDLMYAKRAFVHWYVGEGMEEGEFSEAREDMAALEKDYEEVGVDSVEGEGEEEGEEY
# Sequence of Tubulin (Sus scrofa) (P02554 whole entry, looked up): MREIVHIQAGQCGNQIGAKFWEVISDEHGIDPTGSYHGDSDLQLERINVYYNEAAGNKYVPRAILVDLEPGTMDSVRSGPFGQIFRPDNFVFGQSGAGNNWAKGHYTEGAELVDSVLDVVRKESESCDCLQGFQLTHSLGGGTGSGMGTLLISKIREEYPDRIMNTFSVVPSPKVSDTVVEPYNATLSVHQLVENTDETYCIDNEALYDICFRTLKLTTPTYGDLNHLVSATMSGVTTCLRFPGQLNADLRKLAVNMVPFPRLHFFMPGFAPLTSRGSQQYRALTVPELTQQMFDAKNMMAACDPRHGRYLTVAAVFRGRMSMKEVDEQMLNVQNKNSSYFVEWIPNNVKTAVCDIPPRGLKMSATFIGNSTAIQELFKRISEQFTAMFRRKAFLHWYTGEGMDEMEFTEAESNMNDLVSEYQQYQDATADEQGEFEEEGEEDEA
# Sequence of Cyclin-dependent kinase 4/cyclin D1 (P11802 whole entry, the tested form may be a part): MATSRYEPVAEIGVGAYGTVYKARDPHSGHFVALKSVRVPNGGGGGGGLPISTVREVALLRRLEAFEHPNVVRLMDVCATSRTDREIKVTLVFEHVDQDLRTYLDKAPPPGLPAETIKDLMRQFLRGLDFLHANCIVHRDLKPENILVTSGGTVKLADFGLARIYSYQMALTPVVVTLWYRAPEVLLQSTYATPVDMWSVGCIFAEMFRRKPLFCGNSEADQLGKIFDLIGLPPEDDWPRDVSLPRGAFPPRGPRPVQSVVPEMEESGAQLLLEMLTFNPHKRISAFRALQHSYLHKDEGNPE
# Sequence of Cyclin-dependent kinase 4/cyclin D1 (P24385 whole entry, further chain, the tested form may be a part): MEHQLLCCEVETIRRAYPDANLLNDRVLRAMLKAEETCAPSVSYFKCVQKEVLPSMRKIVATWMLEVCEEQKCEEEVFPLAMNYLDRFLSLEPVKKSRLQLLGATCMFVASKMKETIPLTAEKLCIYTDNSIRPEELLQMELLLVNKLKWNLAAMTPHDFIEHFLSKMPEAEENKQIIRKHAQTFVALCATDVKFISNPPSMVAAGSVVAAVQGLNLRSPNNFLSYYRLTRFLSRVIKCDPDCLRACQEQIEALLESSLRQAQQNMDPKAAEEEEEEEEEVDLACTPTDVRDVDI
compound,measurement,setting,value
O=C(COc1ccc(-c2nc3ccccc3c(=O)[nH]2)cc1)Nc1cccc(Cl)c1,Activity,T47D [1],20%
same,pEC50,T47D [2],6.12
same,Activity,T47D [3],18.6%
same,pIC50,CDK9/cyclin T1,< 4.00
same,Ratio,MDA-MB-468 [4],3.46
same,Activity,T47D [5],68.1%
same,Activity,A549 [6],12%
same,inhibition,Tubulin (Sus scrofa),Dose-dependent effect
same,Activity,A549 [7],16%
same,Activity,T47D [8],2.13%
same,Activity,Calu-1 [9],88%
same,Ratio,A549 [10],0.6
same,inhibition,[11],Active
same,Activity,A549 [12],65%
same,Activity,Calu-1 [13],75%
same,Activity,A549 [14],10%
same,pEC50,MDA-MB-468 [15],4.96
same,pIC50,[16],6.33
same,Activity,MDA-MB-468 [17],0%
same,Activity,A549 [18],28%
same,Activity,A549 [19],12%
same,pIC50,Cytochrome P450 1A1,< 5.30
